# From ChEMBL document CHEMBL1144557, “The novel C-5 aryl, alkenyl, and alkynyl substituted uracil derivatives of L-ascorbic acid: synthesis, cytostatic, and antiviral activity evaluations” (Bioorg Med Chem, 2007)
# Legend:
# [1] = system: Human alphaherpesvirus 1; assay: Antiviral activity against HSV1 TK- KOS ACV-induced cytopathogenicity in E6SM cells; assay type: functional; settings: Human alphaherpesvirus 1, KOS
# [2] = system: Coxsackievirus B4; assay: Antiviral activity against Coxsackie virus B4-induced cytopathogenicity in Vero cells; assay type: functional; settings: Enterovirus B
# [3] = system: L1210; assay: Antiproliferative activity against mouse L1210 cells; assay type: functional, cell-based
# In short: (§1)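 Suspension cells seeded at 50 × 10³ cells/well with a range of test compound concentrations. Cell number counted with a Coulter counter after 2 days (L1210) or 3 days (Molt4/C8, CEM). IC50 is the concentration that cuts cell growth by 50% versus untreated controls, read from plots of cell number (% of control) against concentration.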
# [4] = system: WI-38; assay: Antiproliferative activity against human WI38 cells after 72 hrs by MTT assay; assay type: functional, cell-based; settings: WI-38, 72 h
# In short: (§2)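 Monolayers grown in DMEM with 10% FBS, 2 mM L-glutamine and penicillin/streptomycin at 37 °C, 5% CO2. Seeded at 1 × 10⁴–3 × 10⁴ cells/mL on day 0. Compounds from 0.04 M DMSO stocks added at five 10-fold dilutions (10⁻⁸–10⁻⁴ M final), with matched DMSO controls, for 72 h. MTT added for 4 h, formazan dissolved in DMSO, absorbance read at 570 nm. Percentage growth calculated against time-zero and untreated OD. IC50 is 50% inhibition of proliferation.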
# [5] = system: Sindbis virus; assay: Antiviral activity against Sindbis virus-induced cytopathogenicity in Vero cells; assay type: functional
# [6] = Antiproliferative activity against human Molt4/C8 cells; assay type: functional, cell-based; settings: MOLT-4; in short: as §1
# [7] = system: CCRF-CEM; assay: Antiproliferative activity against human CEM cells; assay type: functional, cell-based; in short: as §1
# [8] = Cytotoxicity against E6SM cells; assay type: cell-based; settings: human, read-out: MCC
# In short: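 Cells seeded at 5 × 10³ cells/well and exposed to medium containing a range of test compound concentrations. After 3 days at 37 °C, cell morphology examined microscopically. Reported as minimum cytotoxic concentration (MCC), the concentration causing a microscopically detectable alteration of normal cell morphology.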
# [9] = system: Human alphaherpesvirus 2; assay: Antiviral activity against HSV2 G-induced cytopathogenicity in E6SM cells; assay type: functional; settings: Human alphaherpesvirus 2, G
# [10] = system: Human alphaherpesvirus 1; assay: Antiviral activity against HSV1 KOS-induced cytopathogenicity in E6SM cells; assay type: functional; settings: Human alphaherpesvirus 1, KOS
# [11] = system: MCF7; assay: Antiproliferative activity against human MCF7 cells after 72 hrs by MTT assay; assay type: functional, cell-based; settings: MCF7, 72 h; in short: as §2
# [12] = system: Vesicular stomatitis virus; assay: Antiviral activity against in Vesicular stomatitis virus-induced cytopathogenicity in E6SM cells; assay type: functional
# [13] = system: HeLa; assay: Antiproliferative activity against human HeLa cells after 72 hrs by MTT assay; assay type: functional, cell-based; in short: as §2
# [14] = system: SW-620; assay: Antiproliferative activity against human SW620 cells after 72 hrs by MTT assay; assay type: functional, cell-based; settings: SW-620, 72 h; in short: as §2
# [15] = system: MIA PaCa-2; assay: Antiproliferative activity against human MiaPaCa2 cells after 72 hrs by MTT assay; assay type: functional, cell-based; settings: Homo sapiens, MIA PaCa-2, 72 h; read-out: IC50; in short: as §2
# [16] = system: Punta Toro virus; assay: Antiviral activity against Punta Toro virus-induced cytopathogenicity in Vero cells; assay type: functional
# [17] = system: Vesicular stomatitis virus; assay: Antiviral activity against in Vesicular stomatitis virus- induced cytopathogenicity in HeLa cells; assay type: functional
# [18] = system: HEp-2; assay: Antiproliferative activity against human Hep2 cells after 72 hrs by MTT assay; assay type: functional, cell-based; settings: HEp-2, 72 h; in short: as §2
smiles,measurement,setting,value
O=C1O/C(=C\Cn2cc(-c3cccs3)c(=O)[nH]c2=O)C(OCc2ccccc2)=C1OCc1ccccc1,MIC,[1],> 6.4 µM
same,MIC,[2],> 156 µM
same,IC50,[3],142 µM
same,IC50,[4],19 µM
same,MIC,[5],> 156 µM
same,IC50,[6],150 µM
same,IC50,[7],117 µM
same,MCC,[8],780 µM
same,MIC,[9],> 156 µM
same,MIC,[10],> 156 µM
same,IC50,[11],17 µM
same,MIC,[12],> 156 µM
same,IC50,[13],18 µM
same,IC50,[14],21 µM
same,IC50,[15],16.5 µM
same,MIC,[16],> 156 µM
same,MIC,[17],> 156 µM
same,IC50,[18],18 µM
O=C1O/C(=C\Cn2cc(-c3ccc(Cl)o3)c(=O)[nH]c2=O)C(OCc2ccccc2)=C1OCc1ccccc1,MIC,[1],> 150 µM
same,MIC,[2],> 150 µM
same,IC50,[3],165 µM
same,IC50,[4],> 100 µM
same,MIC,[5],> 150 µM
same,IC50,[6],158 µM
same,IC50,[7],162 µM
same,MCC,[8],752 µM
same,MIC,[9],> 150 µM
same,MIC,[10],> 150 µM
same,IC50,[11],≥ 100 µM
same,MIC,[12],150 µM
same,IC50,[13],≥ 100 µM
same,IC50,[14],> 100 µM
same,IC50,[15],≥ 100 µM
same,MIC,[16],> 150 µM
same,MIC,[17],> 150 µM
same,IC50,[18],> 100 µM
C=Cc1cn(C/C=C2\OC(=O)C(O)=C2O)c(=O)[nH]c1=O,MIC,[1],> 144 µM
same,MIC,[2],> 29 µM
same,IC50,[3],309 µM
same,IC50,[4],36 µM
same,MIC,[5],> 29 µM
same,IC50,[6],309 µM
same,IC50,[7],284 µM
same,MCC,[8],720 µM
same,MIC,[9],> 144 µM
same,MIC,[10],> 144 µM
same,IC50,[11],36 µM
same,MIC,[12],> 144 µM
same,IC50,[13],40 µM
same,IC50,[14],> 100 µM
same,IC50,[15],≥ 100 µM
same,MIC,[16],> 29 µM
same,MIC,[17],> 120 µM
same,IC50,[18],46 µM
O=C1O/C(=C\Cn2cc(C#Cc3ccccc3)c(=O)[nH]c2=O)C(OCc2ccccc2)=C1OCc1ccccc1,MIC,[1],> 40 µM
same,MIC,[2],> 200 µM
same,IC50,[3],108 µM
same,IC50,[4],> 100 µM
same,MIC,[5],120 µM
same,IC50,[6],108 µM
same,IC50,[7],101 µM
same,MCC,[8],200 µM
same,MIC,[9],> 40 µM
same,MIC,[10],> 40 µM
same,IC50,[11],55 µM
same,MIC,[12],> 40 µM
same,IC50,[13],> 100 µM
same,IC50,[14],> 100 µM
same,IC50,[15],> 100 µM
same,MIC,[16],> 200 µM
same,MIC,[17],> 200 µM
same,IC50,[18],> 100 µM
O=C1O/C(=C\Cn2cc(/C=C/Br)c(=O)[nH]c2=O)C(OCc2ccccc2)=C1OCc1ccccc1,MIC,[1],> 150 µM
same,MIC,[2],> 150 µM
same,IC50,[3],196 µM
same,IC50,[4],38 µM
same,MIC,[5],> 150 µM
same,IC50,[6],≥ 200 µM
same,IC50,[7],233 µM
same,MCC,[8],746 µM
same,MIC,[9],> 150 µM
same,MIC,[10],> 150 µM
same,IC50,[11],40 µM
same,MIC,[12],150 µM
same,IC50,[13],45 µM
same,IC50,[14],> 100 µM
same,IC50,[15],> 100 µM
same,MIC,[16],> 150 µM
same,MIC,[17],> 150 µM
same,IC50,[18],40 µM
